Test results: ChEMBL document CHEMBL4393724, “Betulin-1,4-quinone hybrids: Synthesis, anticancer activity and molecular docking study with NQO1 enzyme” (Eur J Med Chem, 2019)
Active and inactive are the calls of the source. The calls are words filed in the database; no cut-off is given here.

Tests used:
[1] = tested on: MCF7; experiment: Antiproliferative activity against human MCF7 cells assessed as reduction in cell viability incubated for 72 hrs by WST1 assay; format: functional, cell-based
Summary of the method: (§1)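 Cells held at 37 °C under 5% CO2 and seeded at 5 × 10^4 cells/well in DMEM with 10% FCS plus streptomycin and penicillin. Compounds were dissolved in DMSO and exposed for 72 h. WST-1 formazan was read at 450 nm. IC50 was derived from the mean ± SD of at least three independent experiments run in triplicate. Cisplatin served as reference.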

[2] = tested on: MDA-MB-231; experiment: Antiproliferative activity against human MDA-MB-231 cells assessed as reduction in cell viability incubated for 72 hrs by WST1 assay; format: functional, cell-based
[3] = tested on: C32; experiment: Antiproliferative activity against human C32 cells assessed as reduction in cell viability incubated for 72 hrs by WST1 assay; format: functional, cell-based; summary of the method: as §1
[4] = tested on: SNB-19; experiment: Antiproliferative activity against human SNB19 cells assessed as reduction in cell viability incubated for 72 hrs by WST1 assay; format: functional, cell-based
[5] = tested on: T47D; experiment: Antiproliferative activity against human T47D cells assessed as reduction in cell viability incubated for 72 hrs by WST1 assay; format: functional, cell-based
[6] = tested on: COLO-829; experiment: Antiproliferative activity against human COLO829 cells assessed as reduction in cell viability incubated for 72 hrs by WST1 assay; format: functional, cell-based
[7] = tested on: A549; experiment: Antiproliferative activity against human A549 cells assessed as reduction in cell viability incubated for 72 hrs by WST1 assay; format: functional, cell-based; summary of the method: as §1
[8] = target: NAD(P)H dehydrogenase [quinone] 1 (Homo sapiens) (UniProt P15559); experiment: Inhibition of NQO1 in human C32 cells assessed as increase in TP53 expression at 0.5 times of IC50 incubated for 24 hrs by RT-PCR; format: cell-based
Chain of NAD(P)H dehydrogenase [quinone] 1 (Homo sapiens) (P15559 whole entry): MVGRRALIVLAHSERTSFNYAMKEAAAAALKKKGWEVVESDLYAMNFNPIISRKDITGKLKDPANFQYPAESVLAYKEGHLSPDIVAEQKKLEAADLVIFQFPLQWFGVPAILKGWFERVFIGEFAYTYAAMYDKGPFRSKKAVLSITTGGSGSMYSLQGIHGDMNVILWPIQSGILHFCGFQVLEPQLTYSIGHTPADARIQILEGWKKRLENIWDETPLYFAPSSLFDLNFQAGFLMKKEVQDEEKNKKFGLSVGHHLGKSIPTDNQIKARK
Summary of the method: (§2)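 Cultured cells were exposed for 24 h to compound at half its IC50. Transcription of H3, TP53, CDKN1A, BAX and BCL-2 was quantified by real-time RT-qPCR with SYBR Green as mRNA copy numbers and compared with untreated control. The BAX/BCL-2 ratio was calculated from the mRNA copies.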

[9] = tested on: MCF7; experiment: Induction of apoptosis in human MCF7 cells assessed as increase in BAX/Bcl2 expression at 0.5 times of IC50 incubated for 24 hrs by RT-PCR; format: functional, cell-based; summary of the method: as §2
[10] = target: NAD(P)H dehydrogenase [quinone] 1 (Homo sapiens) (UniProt P15559); experiment: Inhibition of NQO1 in human A549 cells assessed as increase in CDKN1A expression at 0.5 times of IC50 incubated for 24 hrs by RT-PCR; format: cell-based; summary of the method: as §2
[11] = target: NAD(P)H dehydrogenase [quinone] 1 (Homo sapiens) (UniProt P15559); experiment: Inhibition of NQO1 in human A549 cells assessed as decrease in of histone H3 expression at 0.5 times of IC50 incubated for 24 hrs by RT-PCR; format: cell-based; summary of the method: as §2
[12] = target: NAD(P)H dehydrogenase [quinone] 1 (Homo sapiens) (UniProt P15559); experiment: Inhibition of NQO1 in human A549 cells assessed as increase in BAX expression at 0.5 times of IC50 incubated for 24 hrs by RT-PCR; format: cell-based; summary of the method: as §2
[13] = target: NAD(P)H dehydrogenase [quinone] 1 (Homo sapiens) (UniProt P15559); experiment: Inhibition of NQO1 in human MCF7 cells assessed as decrease in histone H3 expression at 0.5 times of IC50 incubated for 24 hrs by RT-PCR; format: cell-based; summary of the method: as §2
[14] = target: NAD(P)H dehydrogenase [quinone] 1 (Homo sapiens) (UniProt P15559); experiment: Inhibition of NQO1 in human A549 cells assessed as increase in TP53 expression at 0.5 times of IC50 incubated for 24 hrs by RT-PCR; format: cell-based; summary of the method: as §2
[15] = target: NAD(P)H dehydrogenase [quinone] 1 (Homo sapiens) (UniProt P15559); experiment: Inhibition of NQO1 in human MCF7 cells assessed as increase in TP53 expression at 0.5 times of IC50 incubated for 24 hrs by RT-PCR; format: cell-based; summary of the method: as §2
[16] = target: NAD(P)H dehydrogenase [quinone] 1 (Homo sapiens) (UniProt P15559); experiment: Inhibition of NQO1 in human C32 cells assessed as increase in BAX expression at 0.5 times of IC50 incubated for 24 hrs by RT-PCR; format: cell-based; summary of the method: as §2
[17] = tested on: A549; experiment: Induction of apoptosis in human A549 cells assessed as increase in BAX/Bcl2 expression at 0.5 times of IC50 incubated for 24 hrs by RT-PCR; format: functional, cell-based; summary of the method: as §2
[18] = target: NAD(P)H dehydrogenase [quinone] 1 (Homo sapiens) (UniProt P15559); experiment: Inhibition of NQO1 in human C32 cells assessed as effect on Bcl2 expression at 0.5 times of IC50 incubated for 24 hrs by RT-PCR; format: cell-based; summary of the method: as §2
[19] = target: NAD(P)H dehydrogenase [quinone] 1 (Homo sapiens) (UniProt P15559); experiment: Inhibition of NQO1 in human A549 cells assessed as effect on Bcl2 expression at 0.5 times of IC50 incubated for 24 hrs by RT-PCR; format: cell-based; summary of the method: as §2
[20] = target: NAD(P)H dehydrogenase [quinone] 1 (Homo sapiens) (UniProt P15559); experiment: Inhibition of NQO1 in human MCF7 cells assessed as effect on Bcl2 expression at 0.5 times of IC50 incubated for 24 hrs by RT-PCR; format: cell-based; summary of the method: as §2
[21] = target: NAD(P)H dehydrogenase [quinone] 1 (Homo sapiens) (UniProt P15559); experiment: Inhibition of NQO1 in human C32 cells assessed as decrease in histone H3 expression at 0.5 times of IC50 incubated for 24 hrs by RT-PCR; format: cell-based; summary of the method: as §2
[22] = target: NAD(P)H dehydrogenase [quinone] 1 (Homo sapiens) (UniProt P15559); experiment: Inhibition of NQO1 in human C32 cells assessed as increase in CDKN1A expression at 0.5 times of IC50 incubated for 24 hrs by RT-PCR; format: cell-based; summary of the method: as §2
[23] = target: NAD(P)H dehydrogenase [quinone] 1 (Homo sapiens) (UniProt P15559); experiment: Inhibition of NQO1 in human MCF7 cells assessed as increase in BAX expression at 0.5 times of IC50 incubated for 24 hrs by RT-PCR; format: cell-based; summary of the method: as §2
[24] = tested on: C32; experiment: Induction of apoptosis in human C32 cells assessed as increase in BAX/Bcl2 expression at 0.5 times of IC50 incubated for 24 hrs by RT-PCR relative to control; format: functional; summary of the method: as §2
[25] = target: NAD(P)H dehydrogenase [quinone] 1 (Homo sapiens) (UniProt P15559); experiment: Inhibition of NQO1 in human MCF7 cells assessed as increase in CDKN1A expression at 0.5 times of IC50 incubated for 24 hrs by RT-PCR; format: cell-based; summary of the method: as §2
[26] = Homo sapiens, COLO-829, 72 h, read-out: IC50
[27] = Homo sapiens, MCF7, 72 h, read-out: IC50
[28] = Homo sapiens, MDA-MB-231, 72 h, read-out: IC50
[29] = Homo sapiens, T47D, 72 h, read-out: IC50
[30] = Homo sapiens, A549, 72 h, read-out: IC50
[31] = Homo sapiens, C32, 72 h, read-out: IC50
[32] = Homo sapiens, SNB-19, 72 h, read-out: IC50

Row | Structure (SMILES) | IC50 ([2]; mda-mb-231) | IC50 ([5]; t47d) | IC50 [6, 26] [µM] | IC50 [1, 27] [µM] | IC50 [2, 28] [µM] | IC50 [5, 29] [µM] | IC50 [7, 30] [µM] | IC50 ([6]; colo-829) | IC50 ([3]; c32) | IC50 ([4]; snb-19) | IC50 [3, 31] [µM] | IC50 [4, 32] [µM] | also measured
1 | Cc1ccc2c(n1)C(=O)C(Cl)=C(Cl)C2=O | Not Active | Not Active | 26.4 |  |  |  |  |  | Not Active | Not Active |  |  | IC50 ([1]; mcf7): Not Active; IC50 ([7]; a549): Not Active
2 | C=C(C)[C@@H]1CC[C@]2(COC3=C(Cl)C(=O)c4cccnc4C3=O)CC[C@]3(C)[C@H](CC[C@@H]4[C@@]5(C)CC[C@H](O)C(C)(C)[C@@H]5CC[C@]43C)[C@@H]12 |  |  | 95.5 | 94.8 | 80.4 | 13.2 | 8.58 |  | Not Active | Not Active |  |  | 
3 | C=C(C)[C@@H]1CC[C@]2(COC3=C(Cl)C(=O)c4ccccc4C3=O)CC[C@]3(C)[C@H](CC[C@@H]4[C@@]5(C)CC[C@H](OC(C)=O)C(C)(C)[C@@H]5CC[C@]43C)[C@@H]12 | Not Active |  | 1.08 | 71.4 |  | 12.6 | 1.15 |  |  |  | 13.8 | 3.38 | 
4 | C=C(C)[C@@H]1CC[C@]2(COC3=C(Cl)C(=O)c4cccnc4C3=O)CC[C@]3(C)[C@H](CC[C@@H]4[C@@]5(C)CC[C@H](OC(C)=O)C(C)(C)[C@@H]5CC[C@]43C)[C@@H]12 | Not Active | Not Active |  | 96.8 |  |  | 14.3 | Not Active | Not Active | Not Active |  |  | 
5 | O=C1C(Cl)=C(Cl)C(=O)c2ccccc21 [Dichlon] | Not Active | Not Active | 37.9 |  |  |  |  |  | Not Active | Not Active |  |  | IC50 ([1]; mcf7): Not Active; IC50 ([7]; a549): Not Active

Second part, led by results:

Row | IC50 ([2]; mda-mb-231) | IC50 ([5]; t47d) | IC50 [6, 26] [µM] | IC50 [1, 27] [µM] | IC50 [2, 28] [µM] | IC50 [5, 29] [µM] | IC50 [7, 30] [µM] | IC50 ([6]; colo-829) | Structure (SMILES) | IC50 ([3]; c32) | IC50 ([4]; snb-19) | IC50 [3, 31] [µM] | IC50 [4, 32] [µM] | also measured
6 |  |  | 6.67 | 14.2 | 2.43 | 99.4 | 0.45 |  | C#CC(=O)OC[C@]12CC[C@@H](C(=C)C)[C@@H]1[C@H]1CC[C@@H]3[C@@]4(C)CC[C@H](OC5=C(Cl)C(=O)c6cccnc6C5=O)C(C)(C)[C@@H]4CC[C@@]3(C)[C@]1(C)CC2 |  |  | 1.27 | 42 | Activity [8]: Active; Activity [9]: Active; Activity [10]: Active; Activity [11]: Active; Activity [12]: Active; Activity [13]: Active; Activity [14]: Active; Activity [15]: Active; Activity [16]: Active; Activity [17]: Active; Activity [18]: inactive; Activity [19]: inactive; Activity [20]: inactive; Activity [21]: Active; Activity [22]: Active; Activity [23]: Active; Ratio [24]: 4 - 5; Activity [25]: Active
7 |  |  |  | 36.6 | 6.77 | 96.1 | 1.28 | Not Active | C#CC(=O)OC[C@]12CC[C@@H](C(=C)C)[C@@H]1[C@H]1CC[C@@H]3[C@@]4(C)CC[C@H](OC5=C(Cl)C(=O)c6ccccc6C5=O)C(C)(C)[C@@H]4CC[C@@]3(C)[C@]1(C)CC2 |  | Not Active | 1.04 |  | 
8 |  | Not Active |  | 18 | 36.9 |  | 18.4 | Not Active | C#CC(=O)OC[C@]12CC[C@@H](C(=C)C)[C@@H]1[C@H]1CC[C@@H]3[C@@]4(C)CC[C@H](OC5=C(Cl)C(=O)c6ccc(C)nc6C5=O)C(C)(C)[C@@H]4CC[C@@]3(C)[C@]1(C)CC2 | Not Active |  |  | 10.8 | 
